# Assay outcomes deposited in PubChem by The Scripps Research Institute Molecular Screening Center.
# CHRM4 agonist: agonists of human muscarinic M4 receptor (CHRM4); CHO-K1 hM4/Gqi5, Fluo-8 calcium fluorescence; vehicle 0%, full acetylcholine response 100%; hit rate 0.14% among 360,000; activation, % at 3 µM;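 active = activation above the run mean over all test wells plus 3 SD, cut at about 32% in these data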;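 note: peak over basal fluorescence ratio per well then scaled between controls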
# M4 PAM: positive allosteric modulators of human muscarinic M4 receptor; AID 624126; P08173; activation, % at 3 µM; CHO-K1 hM4/Gqi5, Fluo-8 calcium fluorescence, ACh EC20; 0% = ACh EC20, 100% = maximal ACh; hit rate 0.4% among 360,000;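 active = activation above its plate's cutoff, the mean activation of sample wells plus 3 SD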
# CHRM5 PAM: potentiates acetylcholine response at human M5 receptor | P08912 | CHO-K1 hM5, Fluo-8 calcium, ACh EC20 PAM; 0% = ACh EC20, 100% = ACh EC100 | activation, % at 3 µM | hit rate 0.3% among 360,000;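 active = activation above the run cutoff, the mean activation of all test compounds plus 3 SD, cut at about 18% in these data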
# Target sequence (P08912 whole entry, looked up): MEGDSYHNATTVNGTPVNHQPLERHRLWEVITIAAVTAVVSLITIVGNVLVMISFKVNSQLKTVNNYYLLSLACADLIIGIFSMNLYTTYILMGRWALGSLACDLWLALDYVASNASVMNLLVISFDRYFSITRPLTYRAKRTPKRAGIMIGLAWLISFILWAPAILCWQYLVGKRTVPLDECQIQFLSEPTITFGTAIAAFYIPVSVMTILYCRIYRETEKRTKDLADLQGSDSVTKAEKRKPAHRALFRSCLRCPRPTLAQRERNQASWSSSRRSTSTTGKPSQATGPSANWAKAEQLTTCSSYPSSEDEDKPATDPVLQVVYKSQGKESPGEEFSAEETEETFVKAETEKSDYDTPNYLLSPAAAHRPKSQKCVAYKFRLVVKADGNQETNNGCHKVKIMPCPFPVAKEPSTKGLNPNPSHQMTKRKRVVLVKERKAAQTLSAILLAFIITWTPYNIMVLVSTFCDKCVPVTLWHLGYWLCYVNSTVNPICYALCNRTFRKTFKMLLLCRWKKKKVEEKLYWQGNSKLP
#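 system = human M5 receptor in CHO-K1 cells | reagent = EC20 acetylcholine as agonist stimulus | compound dosing = single-point, 3 µM nominal | incubation = Fluo-8 loading 80 min at 37 °C plus 30 min room temperature | detection = Fluo-8 calcium dye fluorescence, kinetic read | benchmarks = low control EC20 acetylcholine (0%), high control EC100 acetylcholine (100%)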
# M5 antag: antagonists of human muscarinic M5 receptor (CHRM5). CHO-hM5 cells, Fluo-8 calcium fluorescence, ACh EC80. P08912. inhibition, % at 3 µM. hit rate 0.59% among 360,000;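 active = inhibition above a per-plate cutoff, the mean of that plate's test compounds plus 3 SD, cut at about 27% in these data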
# M5 ag: CHRM5 agonism in calcium assay; CHO-K1 hM5 cells, Fluo-8 calcium fluorescence; 0% DMSO wells, 100% maximal acetylcholine response; activation, % at 3 µM; hit rate 0.19% among 360,000; AID 624037;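 active = activation above the run's mean over test compounds plus 3 SD, cut at about 23% in these data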;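 note: signal is peak over basal fluorescence ratio across the kinetic read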
# M4 antag: CHRM4 antagonism in calcium assay; P08173; CHO-hM4 cells, ACh EC80, Fluo-8 calcium fluorescence; inhibition, % at 3 µM; hit rate 0.73% among 360,000;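 active = inhibition above its plate's cutoff, the mean inhibition of sample wells plus 3 SD, cut at about 27% in these data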
# Numbers stand for hits; n = inactive; ! = not active in a repeat. Hits are enriched below; roughly 1.8% of the tested compounds scored in any of these assays.
SMILES,CHRM4 agonist,M4 PAM,CHRM5 PAM,M5 antag,M5 ag,M4 antag
Cc1ccc2c(c1)NC(=O)[C@@]1(C)[C@@H](c3ccccc3)[C@H]3COc4ccccc4[C@@H]3N1C2=O,n,n,n,n,n,n
Cc1ccc(NC(=O)N2CCC(NC(=O)C(C)(C)C)CC2)cc1,n,n,42.5,n,n,n
CCN(CC)CCC#CC(O)(c1ccccc1)C1CCCCC1 (configuration not stated),n,n,n,98,n,94
COc1ccc(CCNC(=O)c2cc([C@@H](NC(=O)OC(C)(C)C)C(C)C)sc2N)cc1OC,n,n,n,n,n,n
O=c1cccc(-c2ccccc2)[nH]1,n,n,30,n,n,n
CC(C)(C)c1ccc(-n2nc(C#N)c(Cl)cc2=O)cc1,n,n,n,33.0,n,54.5
COc1ccc(CNC(=O)CC[C@H]2O[C@@H](n3cnc4c(NC(=O)c5ccccc5)ncnc43)[C@H](O)[C@@H]2O)cc1,n,n,n,n,n,n
O=C(CN1CCc2ccccc2C1)Nc1ccc(OC(F)(F)F)cc1,n,n,n,n,n,82
O=C1CCN(Cl)C(=O)N1Cl,n,n,n,n,n,n
CC1=NN(C(=O)COc2ccc(C)c(C)c2)C(O)(c2ccc(Cl)cc2)C1 (configuration not stated),n,22,n,n,n,n
N#Cc1ccccc1Cn1cc(/C=C/[N+](=O)[O-])c2ccccc21,n,n,n,50,n,n
COCC(=O)N[C@H]1CC[C@@H](CC(=O)NCc2ccccc2OC)O[C@@H]1CO,n,n,n,n,n,n
CN(C)c1ccc(/C=C(\C#N)C(=O)c2ccccc2)cc1,70.1,n,n,39.8,63.2,36.7
CCN(CC)CC(=O)Nc1c(C)cccc1C,n,n,n,n,n,27!
COc1ccc(-c2ccc(C(=O)Nc3cccc(F)c3)c3occc23)c(C)c1,n,n,n,n,n,n
CN(C)CC/C=C1/c2ccc(F)cc2Sc2ccc(Cl)cc21,n,n,n,99,n,100
COc1cc(C2C=C(C34CC5CC(CC(C5)C3)C4)NC(=S)N2)cc(OC)c1OC (configuration not stated),n,n,n,n,n,n
COc1ccc2c(c1)OC[C@H]1[C@H]2N2C(=O)c3cc(C)ccc3NC(=O)[C@@]2(C)[C@H]1c1ccccc1,n,n,n,n,n,n
Cc1cccc2c1N(CCCOc1ccccc1)C(=O)C2=O,n,n,n,n,27,n
CCC1OC(C(C)C)Cc2[nH][nH]c(=O)c21 (configuration not stated),n,n,n,n,n,n
CCOC1=C2CN(S(=O)(=O)c3ccc(C)cc3)C(c3cccc(Cl)c3)CC2NC(c2ccccc2)C1 (configuration not stated),n,n,n,n,n,n
Cn1ncc(Cl)c1C(=O)N1CCN(c2ccc(Cl)c(Cl)c2)CC1,n,n,n,29,n,n
CNC(=S)N1CCC(C(=O)c2ccc(Cl)cc2)CC1,n,n,n,n,n,n
CCCOC1CCCN(C(=O)c2cc(Cl)c(Cl)cc2C(=O)O)C1 (configuration not stated),n,n,n,n,25,n
CCCCNC(=O)C1(C)CCCCN1C(=O)c1cc(-c2ccccc2)cs1 (configuration not stated),n,n,n,n,n,n
CCCCCCCCCCCCCCCC[n+]1cccc(C(=O)N(CC)CC)c1,n,n,n,43!,n,41
Cc1cc(O)ccc1Nc1cc(-c2cccc(N)c2)ncn1,n,n,n,n,n,n
O=C(Nc1ccc2c(c1)OCO2)Nc1ccc(Br)cn1,n,41,n,n,n,n
OC[C@@H]1CN(Cc2ccc3c(c2)OCO3)C[C@H](n2cnc3c(N4CCN(c5ccccc5)CC4)ncnc32)O1,n,n,n,n,n,n
NC(c1csc(Nc2ccc(C(F)(F)F)cn2)n1)C1CCCCC1 (configuration not stated),n,n,n,n,n,n
